Measurements from ChEMBL document CHEMBL5678799 (Biochem J, 2009).
Activity calls are given as the source filed them. The rule behind the calls is not given here.

What was measured:
[1] = target: MAP/microtubule affinity-regulating kinase 3 (Homo sapiens) (UniProt P27448); assay: Inhibition of recombinant human N-terminal His6-tagged MARK3 (2 to 729 residues) expressed in baculovirus infected Sf21 cells assessed as remaining activity at 1 uM using CHKtide as substrate incubated for 30 mins in presence of [gamma-33P]ATP by filter binding method relative to control
[2] = target: Insulin receptor (Homo sapiens) (UniProt P06213); assay: Inhibition of recombinant human N-terminal His6-tagged IR (1001 to 1382 residues) expressed in baculovirus infected Sf21 cells assessed as remaining activity at 1 uM using KKSRGDYMTMQIG as substrate incubated for 30 mins in presence of [gamma-33P]ATP by filter binding method relative to control
How it was run: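 Panel assays were run for 30 min at 21 °C, within the linear range for time and enzyme. […] Results are percent activity remaining relative to compound-free control, averaged from triplicate ± S.D.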

[3] = target: Ribosomal protein S6 kinase alpha-5 (Homo sapiens) (UniProt O75582); assay: Inhibition of recombinant human His6-tagged MSK1 (2 to 802 residues) expressed in baculovirus infected Sf21 cells assessed as remaining activity at 1 uM using GRPRTSSFAEGKK as substrate incubated for 30 mins in presence of [gamma-33P]ATP by filter binding method relative to control
How it was run: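 Robotic radiometric panel assay, 30 min at room temperature (21 °C), with 10 mM magnesium acetate. […] Compound at 1 or 10 µM. Residual activity expressed relative to compound-free control; triplicate average ± S.D.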

[4] = target: Tyrosine-protein kinase CSK (Homo sapiens) (UniProt P41240); assay: Inhibition of recombinant human N-terminal GST-tagged CSK (1 to 450 residues) expressed in Escherichia coli assessed as remaining activity at 1 uM Cdc2 peptide as substrate incubated for 30 mins in presence of [gamma-33P]ATP by filter binding method relative to control
How it was run: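 Incubations ran robotically for 30 min at room temperature (21 °C) under linear conditions. Results are percent activity remaining versus controls without compound, as the mean of triplicates ± S.D.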

HEK293 = assay: Inhibition of PI3K in IGF1-stimulated HEK293 cells assessed as reduction in IGF1-stimulated PtdIns(3,4,5)P3 production at 1 uM pre incubated for 30 mins followed by IGF1-stimulation for 10 mins; assay type: cell-based; conditions: Homo sapiens
mTORC1 (Homo sapiens) [5] = target: T1, mTORC1 (Homo sapiens) (UniProt P42345+Q8N122+Q9BVC4); conditions: HEK293, dose 30-1000 nM, time 30.0 min
[6] = target: Tyrosine-protein kinase Lck (Homo sapiens) (UniProt P06239); assay: Inhibition of recombinant human N-terminal His6-tagged LCK (2 to 509 residues) expressed in baculovirus infected Sf21 cells assessed as remaining activity at 1 uM using KVEKIGEGTYGVVYK as substrate incubated for 30 mins in presence of [gamma-33P]ATP by filter binding method relative to control
How it was run: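 Assays ran 30 min at 21 °C, robotically and in the linear range. Remaining activity is given relative to incubations lacking compound, as the average of triplicate determinations ± S.D.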

mTORC1 (Homo sapiens) [7] = target: T1, mTORC1 (Homo sapiens); conditions: HEK293, dose 100-300 nM, time 30.0 min
[8] = target: Serine/threonine-protein kinase PAK 4 (Homo sapiens) (UniProt O96013); assay: Inhibition of recombinant human N-terminal GST-tagged PAK4 (2 to 519 residues) expressed in Escherichia coli assessed as remaining activity at 10 uM using RRRLSFAEPG as substrate incubated for 30 mins in presence of [gamma-33P]ATP by filter binding method relative to control
How it was run: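 Radiometric kinase panel run robotically at room temperature (21 °C) for 30 min, linear in time and enzyme. […] Activity is expressed as percent of control without compound, from triplicate determinations ± S.D.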

[9] = target: Serine/threonine-protein kinase PLK1 (Homo sapiens) (UniProt P53350); assay: Inhibition of recombinant human N-terminal His6-tagged PLK1 (1 to 603 residues) expressed in baculovirus infected Sf21 cells assessed as remaining activity at 1 uM using ISDELMDATFADQEAKKK as substrate incubated for 30 mins in presence of [gamma-33P]ATP by filter binding method relative to control
How it was run: (§1)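 Radiometric panel assay run robotically at 21 °C for 30 min, linear in time and enzyme. […] Activity is expressed as percentage of the compound-omitted control, averaged from triplicates ± S.D.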

[10] = target: Tyrosine-protein kinase Yes (Homo sapiens) (UniProt P07947); assay: Inhibition of recombinant human N-terminal His6-tagged YES1 (1 to 543 residues) expressed in baculovirus infected Sf21 cells assessed as remaining activity at 10 uM using Poly(Glu,Tyr) as substrate incubated for 30 mins in presence of [gamma-33P]ATP by filter binding assay relative to control; how it was run: as §1
[11] = target: Dual specificity mitogen-activated protein kinase kinase 1 (Homo sapiens) (UniProt Q02750); assay: Inhibition of recombinant human MKK1 (2 to 393 residues) expressed in Escherichia coli assessed as remaining activity at 10 uM using MBP as substrate incubated for 30 mins in presence of [gamma-33P]ATP by filter binding method relative to control
How it was run: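 Kinase panel run robotically at 21 °C for 30 min, linear in time and enzyme. […] Compound tested at 1 or 10 µM. Activity given as percentage of incubations without compound, mean of triplicates ± S.D.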

MEF = assay: Induction of cell cycle arrest in mLST8 knockout MEF cells assessed as accumulation at G2 phase at 3 uM incubated for 1 to 3 days by propidium iodide staining based flow cytometric analysis (reference value: 14.1 +/- 0.69%); assay type: toxicity; conditions: mouse, time 1-3 day
[12] = target: Serine/threonine-protein kinase PLK1 (Homo sapiens) (UniProt P53350); assay: Inhibition of recombinant human N-terminal His6-tagged PLK1 (1 to 603 residues) expressed in baculovirus infected Sf21 cells assessed as remaining activity at 10 uM using ISDELMDATFADQEAKKK as substrate incubated for 30 mins in presence of [gamma-33P]ATP by filter binding method relative to control; how it was run: as §1
mTORC2 (Homo sapiens) = mTORC2 (Homo sapiens) (UniProt P42345+Q6R327+Q9BVC4+Q9BPZ7); conditions: HEK293, dose 30-1000 nM, time 30.0 min
[13] = target: Mitogen-activated protein kinase; ERK1/ERK2 (Homo sapiens) (UniProt P27361+P28482); assay: Inhibition of ERK1/2 in serum starved/PMA-stimulated HEK293 cells assessed as reduction in RSK phosphorylation at S227 residues at 1 uM incubated for 30 mins by immunoblot analysis; assay type: cell-based
[14] = target: Mitogen-activated protein kinase 9 (Homo sapiens) (UniProt P45984); assay: Inhibition of recombinant human N-terminal His6-tagged JNK2alpha2 (1 to 424 residues) expressed in baculovirus infected Sf21 cells assessed as remaining activity at 1 uM using ATF2 as substrate incubated for 30 mins in presence of [gamma-33P]ATP by filter binding method relative to control
mTORC1 (Homo sapiens) [15] = target: T1, mTORC1 (Homo sapiens); conditions: HEK293, dose 30-1000 nM, time 30.0 min; remark: listed apart in the source

Serine/threonine-protein kinase PLK1 (Homo sapiens), sequence (P53350 whole entry, the tested form may be a part): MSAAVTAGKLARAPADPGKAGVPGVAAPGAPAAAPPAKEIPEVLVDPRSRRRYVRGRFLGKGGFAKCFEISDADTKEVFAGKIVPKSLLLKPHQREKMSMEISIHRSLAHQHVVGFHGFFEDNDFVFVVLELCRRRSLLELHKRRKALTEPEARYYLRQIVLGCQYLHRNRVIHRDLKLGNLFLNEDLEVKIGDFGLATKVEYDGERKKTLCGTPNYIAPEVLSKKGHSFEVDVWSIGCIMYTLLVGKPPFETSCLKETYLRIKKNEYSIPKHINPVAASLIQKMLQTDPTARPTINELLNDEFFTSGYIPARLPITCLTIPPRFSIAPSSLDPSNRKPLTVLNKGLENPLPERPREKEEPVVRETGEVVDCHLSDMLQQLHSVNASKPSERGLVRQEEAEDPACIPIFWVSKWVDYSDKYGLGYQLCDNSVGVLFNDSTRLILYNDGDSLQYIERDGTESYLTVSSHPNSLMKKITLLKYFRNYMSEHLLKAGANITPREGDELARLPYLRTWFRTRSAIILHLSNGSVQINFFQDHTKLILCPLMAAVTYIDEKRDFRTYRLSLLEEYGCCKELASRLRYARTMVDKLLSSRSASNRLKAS
Ribosomal protein S6 kinase alpha-5 (Homo sapiens), sequence (O75582 whole entry, looked up, the tested form may be a part): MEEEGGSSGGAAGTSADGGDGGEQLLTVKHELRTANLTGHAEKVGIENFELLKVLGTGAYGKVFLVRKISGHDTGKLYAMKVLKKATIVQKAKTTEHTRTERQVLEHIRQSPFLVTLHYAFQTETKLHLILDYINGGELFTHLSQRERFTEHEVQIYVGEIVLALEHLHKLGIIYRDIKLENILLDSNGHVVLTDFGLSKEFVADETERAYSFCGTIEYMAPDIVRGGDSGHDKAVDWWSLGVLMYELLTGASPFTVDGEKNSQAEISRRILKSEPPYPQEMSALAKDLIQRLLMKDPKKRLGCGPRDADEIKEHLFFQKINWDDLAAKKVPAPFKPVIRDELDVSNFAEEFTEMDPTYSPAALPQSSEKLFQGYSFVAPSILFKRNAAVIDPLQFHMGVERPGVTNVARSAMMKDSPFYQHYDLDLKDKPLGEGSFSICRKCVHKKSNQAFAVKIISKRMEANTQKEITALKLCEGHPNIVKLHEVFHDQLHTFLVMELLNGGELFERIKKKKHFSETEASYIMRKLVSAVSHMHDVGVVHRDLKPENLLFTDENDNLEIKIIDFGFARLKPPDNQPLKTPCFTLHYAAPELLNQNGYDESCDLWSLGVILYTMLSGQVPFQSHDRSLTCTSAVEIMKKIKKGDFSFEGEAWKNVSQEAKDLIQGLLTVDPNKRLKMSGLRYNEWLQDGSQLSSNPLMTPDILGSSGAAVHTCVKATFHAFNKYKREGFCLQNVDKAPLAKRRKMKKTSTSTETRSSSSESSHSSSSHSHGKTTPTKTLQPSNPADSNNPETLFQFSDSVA
MAP/microtubule affinity-regulating kinase 3 (Homo sapiens), sequence (P27448 whole entry, looked up, the tested form may be a part): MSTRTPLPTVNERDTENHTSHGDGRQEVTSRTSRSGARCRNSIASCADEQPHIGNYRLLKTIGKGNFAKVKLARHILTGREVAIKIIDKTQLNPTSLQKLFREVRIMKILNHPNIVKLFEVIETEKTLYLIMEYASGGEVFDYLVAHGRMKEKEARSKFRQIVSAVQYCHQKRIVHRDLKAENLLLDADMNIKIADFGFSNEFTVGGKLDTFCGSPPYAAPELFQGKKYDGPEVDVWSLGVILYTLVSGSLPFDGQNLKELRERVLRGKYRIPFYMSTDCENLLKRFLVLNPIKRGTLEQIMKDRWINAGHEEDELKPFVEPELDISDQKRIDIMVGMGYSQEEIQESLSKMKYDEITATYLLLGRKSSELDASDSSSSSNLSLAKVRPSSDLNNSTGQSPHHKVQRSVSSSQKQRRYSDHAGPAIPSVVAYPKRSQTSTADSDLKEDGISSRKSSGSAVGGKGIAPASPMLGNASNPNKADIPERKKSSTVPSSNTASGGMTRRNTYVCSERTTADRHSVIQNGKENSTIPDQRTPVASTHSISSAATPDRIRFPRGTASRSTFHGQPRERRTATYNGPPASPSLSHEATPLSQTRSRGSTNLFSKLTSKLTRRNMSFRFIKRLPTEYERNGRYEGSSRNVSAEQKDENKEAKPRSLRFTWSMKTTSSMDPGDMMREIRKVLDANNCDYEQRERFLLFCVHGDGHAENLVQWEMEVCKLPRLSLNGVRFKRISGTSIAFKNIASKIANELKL
Mitogen-activated protein kinase; ERK1/ERK2 (Homo sapiens), sequence (P27361 whole entry, looked up, the tested form may be a part): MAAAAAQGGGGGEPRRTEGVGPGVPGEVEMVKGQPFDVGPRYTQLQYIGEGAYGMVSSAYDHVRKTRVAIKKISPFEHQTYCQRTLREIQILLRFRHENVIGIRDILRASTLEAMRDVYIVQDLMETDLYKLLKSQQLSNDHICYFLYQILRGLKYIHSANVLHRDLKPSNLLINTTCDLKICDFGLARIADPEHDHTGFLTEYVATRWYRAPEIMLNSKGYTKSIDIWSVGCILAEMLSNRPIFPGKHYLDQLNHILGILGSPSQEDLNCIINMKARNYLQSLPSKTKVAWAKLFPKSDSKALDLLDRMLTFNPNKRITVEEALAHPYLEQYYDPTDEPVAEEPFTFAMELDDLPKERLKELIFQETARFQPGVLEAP
Mitogen-activated protein kinase; ERK1/ERK2 (Homo sapiens), sequence (P28482 whole entry, looked up, the tested form may be a part): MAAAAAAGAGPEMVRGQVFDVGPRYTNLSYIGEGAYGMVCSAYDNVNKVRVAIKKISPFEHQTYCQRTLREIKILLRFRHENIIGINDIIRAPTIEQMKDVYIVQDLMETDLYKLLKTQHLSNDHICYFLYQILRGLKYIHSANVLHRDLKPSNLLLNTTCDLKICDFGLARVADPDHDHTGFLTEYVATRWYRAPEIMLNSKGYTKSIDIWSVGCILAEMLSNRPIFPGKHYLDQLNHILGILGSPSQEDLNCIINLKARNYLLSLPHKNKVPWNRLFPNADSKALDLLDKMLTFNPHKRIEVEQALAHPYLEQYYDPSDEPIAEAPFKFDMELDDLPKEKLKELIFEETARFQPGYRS
Tyrosine-protein kinase Lck (Homo sapiens), sequence (P06239 2-509 limits assumed): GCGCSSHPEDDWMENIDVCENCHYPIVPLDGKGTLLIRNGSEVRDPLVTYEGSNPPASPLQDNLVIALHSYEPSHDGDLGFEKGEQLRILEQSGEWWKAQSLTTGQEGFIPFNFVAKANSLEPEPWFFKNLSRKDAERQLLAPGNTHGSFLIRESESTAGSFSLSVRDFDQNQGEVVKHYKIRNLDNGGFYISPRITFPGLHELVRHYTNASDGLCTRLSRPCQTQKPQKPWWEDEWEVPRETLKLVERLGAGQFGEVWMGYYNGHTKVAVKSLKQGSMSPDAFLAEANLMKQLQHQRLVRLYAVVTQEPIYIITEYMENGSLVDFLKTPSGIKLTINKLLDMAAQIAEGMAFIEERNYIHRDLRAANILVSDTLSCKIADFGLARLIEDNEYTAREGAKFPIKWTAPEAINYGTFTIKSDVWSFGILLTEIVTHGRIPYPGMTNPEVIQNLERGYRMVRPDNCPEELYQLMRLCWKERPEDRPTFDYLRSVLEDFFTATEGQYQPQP
Dual specificity mitogen-activated protein kinase kinase 1 (Homo sapiens), sequence (Q02750 whole entry, the tested form may be a part): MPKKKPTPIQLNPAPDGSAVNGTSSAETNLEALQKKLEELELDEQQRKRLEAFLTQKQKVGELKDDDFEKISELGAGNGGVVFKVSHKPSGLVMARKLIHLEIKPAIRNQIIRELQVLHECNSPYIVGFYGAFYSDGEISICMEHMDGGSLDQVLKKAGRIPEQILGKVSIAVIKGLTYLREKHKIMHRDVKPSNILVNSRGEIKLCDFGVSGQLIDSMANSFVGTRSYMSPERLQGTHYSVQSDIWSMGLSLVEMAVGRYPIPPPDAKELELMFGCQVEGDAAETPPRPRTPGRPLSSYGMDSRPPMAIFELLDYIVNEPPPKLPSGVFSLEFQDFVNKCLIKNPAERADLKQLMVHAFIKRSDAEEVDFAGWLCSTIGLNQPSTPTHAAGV
Tyrosine-protein kinase Yes (Homo sapiens), sequence (P07947 2-543 limits assumed): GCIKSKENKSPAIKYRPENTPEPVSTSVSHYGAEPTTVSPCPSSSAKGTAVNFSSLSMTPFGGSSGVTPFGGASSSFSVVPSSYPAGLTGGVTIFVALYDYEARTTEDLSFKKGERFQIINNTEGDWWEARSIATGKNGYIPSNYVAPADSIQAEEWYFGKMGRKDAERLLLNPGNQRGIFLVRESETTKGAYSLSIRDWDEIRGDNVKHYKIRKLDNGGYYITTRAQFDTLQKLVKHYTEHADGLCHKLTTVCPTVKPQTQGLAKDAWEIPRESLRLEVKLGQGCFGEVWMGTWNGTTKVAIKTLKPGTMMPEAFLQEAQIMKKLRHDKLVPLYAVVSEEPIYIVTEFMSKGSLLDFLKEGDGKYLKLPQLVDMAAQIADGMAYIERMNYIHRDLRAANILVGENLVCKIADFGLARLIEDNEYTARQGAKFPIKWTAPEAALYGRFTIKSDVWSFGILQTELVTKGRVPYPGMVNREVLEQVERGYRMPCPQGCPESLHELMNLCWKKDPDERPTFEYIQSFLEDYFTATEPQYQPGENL
Tyrosine-protein kinase CSK (Homo sapiens), sequence (P41240 2-450 limits assumed): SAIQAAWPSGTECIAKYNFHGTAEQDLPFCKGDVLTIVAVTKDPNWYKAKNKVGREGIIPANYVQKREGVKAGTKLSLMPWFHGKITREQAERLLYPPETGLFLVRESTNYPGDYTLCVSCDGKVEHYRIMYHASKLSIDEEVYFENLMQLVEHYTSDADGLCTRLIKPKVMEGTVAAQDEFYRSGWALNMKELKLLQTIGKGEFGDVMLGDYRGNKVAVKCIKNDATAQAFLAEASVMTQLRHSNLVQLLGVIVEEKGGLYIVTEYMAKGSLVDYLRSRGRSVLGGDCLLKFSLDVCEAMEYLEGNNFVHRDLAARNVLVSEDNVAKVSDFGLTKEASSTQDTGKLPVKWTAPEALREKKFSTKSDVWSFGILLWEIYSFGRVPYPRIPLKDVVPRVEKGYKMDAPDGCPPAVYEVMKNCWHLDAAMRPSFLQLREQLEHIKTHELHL

COc1ccc(-c2ccc3c(N4CCOCC4)nc(N4C[C@@H](C)O[C@@H](C)C4)nc3n2)cc1CO [Ku-0063794]
Activity [1]: 93%
Activity [2]: 81%
Activity [3]: 101%
Activity [4]: 90%
inhibition (HEK293): inactive
inhibition (mTORC1 (Homo sapiens) [5]): Active
Activity [6]: 69%
inhibition (mTORC1 (Homo sapiens) [7]): 100%
Activity [8]: 75%
Activity [9]: 76%
Activity [10]: 90%
Activity [11]: 43%
Activity (MEF): 13.3%
Activity [12]: 94%
inhibition (mTORC2 (Homo sapiens)): Dose-Dependent Effect
inhibition [13]: inactive
Activity [14]: 101%
inhibition (mTORC1 (Homo sapiens) [15]): Dose-Dependent Effect
